Results from ChEMBL document CHEMBL1255334.
Activity calls are given as the source filed them. The calls are words filed in the database; no cut-off is given here.

Legend:
Assay type in all cases: functional, organism-based
[1] = test system: Mycobacterium tuberculosis; assay: (§1) Antibacterial activity against Mycobacterium tuberculosis containing wild type PZase assessed as at 100 mg/liter
In short: (§2)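 Clinical M. tuberculosis isolates first grown on Löwenstein-Jensen medium 3 to 4 weeks at 37°C. Radiometric BACTEC 460 test in acidified PZA test medium. Inoculum: ~McFarland 1 suspension grown in 12B medium until growth index (GI) >300. Paired vials per strain: drug-free control and PZA 100 mg/liter. Read when control GI reached 200. Resistant if PZA-vial GI >11% of control GI, susceptible if <9%.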

[2] = test system: Mycobacterium tuberculosis; assay: as §1; in short: as §2; remark: listed apart in the source
[3] = test system: Mycobacterium tuberculosis; assay: Antibacterial activity against Mycobacterium tuberculosis containing pncA gene with C deletion at nt 99 assessed as at 100 mg/liter; in short: as §2

Q: What does the source list for `NC(=O)c1cnccn1`?
A: Activity [1]: Active; Activity [2]: inactive; Activity [3]: inactive
